Blank lines part the entries; values can stand above or below the compound they belong to. Activity calls are given as the source filed them.
Experiments:
[1] = tested on: Pancreatic islet cell carcinoma; test: Antivascular activity against pancreatic islet cell carcinoma in RIP-Tag2 mouse assessed as reduction in CD31-positive tumor blood vessels at 200 mg/kg, po qd administered via gavage and measured after 7 days by immunohistochemical staining based fluorescence microscopic analysis relative to control; type: functional; design: scale not given: the % may be the effect or the level left; conditions: time 7 day
Method in brief: (§1)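 For 7 days, RIP-Tag2 mice, 9–10 weeks old, received 75 mg/kg gavage BID, 200 mg/kg gavage QD, or 20 mg/kg ip QD. Perfusion-fixed tumors cut at 60–80 µm and stained for CD31 and type IV collagen basement membrane. Vessel area density from fluorescence images with threshold 30–50; sprouts and empty basement membrane sleeves examined by confocal microscopy. 3–8 mice/group; ANOVA, Fisher PLSD.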

[2] = tested on: Pancreatic islet cell carcinoma; test: Antivascular activity against pancreatic islet cell carcinoma in RIP-Tag2 mouse assessed as appearance of empty basement membrane sleeves at 200 mg/kg, po qd administered via gavage and measured after 7 days by immunohistochemical staining based fluorescence microscopic analysis; type: functional, organism-based; conditions: time 7.0 day; method in brief: as §1
[3] = tested on: Pancreatic islet cell carcinoma; test: Antivascular activity against pancreatic islet cell carcinoma in RIP-Tag2 mouse assessed as reduction in vascular sprouts at 200 mg/kg, po qd administered via gavage and measured after 7 days by immunohistochemical staining based fluorescence microscopic analysis relative to control; type: functional; design: scale not given: the % may be the effect or the level left; conditions: time 7 day; method in brief: as §1
[4] = tested on: Pancreatic islet cell carcinoma; test: (§2) Antivascular activity in pancreatic islet cell carcinoma in RIP-Tag2 mouse assessed as reduction in intratumoral hemorrhage by measuring reduction in TER-119 immunoreactivity at 200 mg/kg, po qd administered via gavage and measured after 7 days by confocal microscopic analysis relative to control; type: functional; design: scale not given: the % may be the effect or the level left; conditions: time 7 day
Method in brief: (§3)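 Regrowth design in 10-week-old RIP-Tag2 mice: OSI-930 200 mg/kg gavage QD for 7 days, then 4 days of vehicle, 75 mg/kg gavage BID, or 20 mg/kg ip QD; controls received vehicle for 11 days. Perfusion-fixed sections stained for CD31 for vessel density or for the erythrocyte marker TER-119, quantified by confocal microscopy. 3–8 mice/group; ANOVA, Fisher PLSD.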

[5] = tested on: Pancreatic islet cell carcinoma; test: as §2, with “gavage for 7 days followed by cessation” for “gavage”, “4” for “7”; type: functional; design: scale not given: the % may be the effect or the level left; conditions: time 7 day; method in brief: as §3
[6] = tested on: Pancreatic islet cell carcinoma; test: Additive antitumor activity in pancreatic islet cell carcinoma in RIP-Tag2 mouse assessed as reduction in proliferation by measuring reduction in phospho-histone H3 level at 100 mg/kg, po qd administered via gavage for 4 days in presence of OXA-01 by immunohistochemistry analysis; type: functional, organism-based; conditions: time 4.0 day
Method in brief: (§4)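 Perfusion-fixed tumor sections (60–80 µm) stained for phospho-histone H3 (proliferation) or activated caspase-3 (apoptosis) and quantified from confocal images. 3–8 mice/group; ANOVA, Fisher PLSD.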

[7] = tested on: Pancreatic islet cell carcinoma; test: Additive antitumor activity in pancreatic islet cell carcinoma in RIP-Tag2 mouse assessed as induction of apoptosis by measuring increase in activated caspase-3 level at 100 mg/kg, po qd administered via gavage for 4 days in presence of OXA-01 by immunohistochemistry analysis relative to control; type: functional; conditions: time 4 day; method in brief: as §4
[8] = tested on: Pancreatic islet cell carcinoma; test: Antitumor activity in pancreatic islet cell carcinoma in RIP-Tag2 mouse assessed as induction of apoptosis by measuring increase in activated caspase-3 level at 100 mg/kg, po qd administered via gavage for 4 days in presence of rapamycin by immunohistochemistry analysis; type: functional, organism-based; conditions: time 4.0 day; method in brief: as §4
[9] = target: Vascular endothelial growth factor receptor 2 (Homo sapiens, UniProt P35968)
Chain of Vascular endothelial growth factor receptor 2 (P35968 whole entry): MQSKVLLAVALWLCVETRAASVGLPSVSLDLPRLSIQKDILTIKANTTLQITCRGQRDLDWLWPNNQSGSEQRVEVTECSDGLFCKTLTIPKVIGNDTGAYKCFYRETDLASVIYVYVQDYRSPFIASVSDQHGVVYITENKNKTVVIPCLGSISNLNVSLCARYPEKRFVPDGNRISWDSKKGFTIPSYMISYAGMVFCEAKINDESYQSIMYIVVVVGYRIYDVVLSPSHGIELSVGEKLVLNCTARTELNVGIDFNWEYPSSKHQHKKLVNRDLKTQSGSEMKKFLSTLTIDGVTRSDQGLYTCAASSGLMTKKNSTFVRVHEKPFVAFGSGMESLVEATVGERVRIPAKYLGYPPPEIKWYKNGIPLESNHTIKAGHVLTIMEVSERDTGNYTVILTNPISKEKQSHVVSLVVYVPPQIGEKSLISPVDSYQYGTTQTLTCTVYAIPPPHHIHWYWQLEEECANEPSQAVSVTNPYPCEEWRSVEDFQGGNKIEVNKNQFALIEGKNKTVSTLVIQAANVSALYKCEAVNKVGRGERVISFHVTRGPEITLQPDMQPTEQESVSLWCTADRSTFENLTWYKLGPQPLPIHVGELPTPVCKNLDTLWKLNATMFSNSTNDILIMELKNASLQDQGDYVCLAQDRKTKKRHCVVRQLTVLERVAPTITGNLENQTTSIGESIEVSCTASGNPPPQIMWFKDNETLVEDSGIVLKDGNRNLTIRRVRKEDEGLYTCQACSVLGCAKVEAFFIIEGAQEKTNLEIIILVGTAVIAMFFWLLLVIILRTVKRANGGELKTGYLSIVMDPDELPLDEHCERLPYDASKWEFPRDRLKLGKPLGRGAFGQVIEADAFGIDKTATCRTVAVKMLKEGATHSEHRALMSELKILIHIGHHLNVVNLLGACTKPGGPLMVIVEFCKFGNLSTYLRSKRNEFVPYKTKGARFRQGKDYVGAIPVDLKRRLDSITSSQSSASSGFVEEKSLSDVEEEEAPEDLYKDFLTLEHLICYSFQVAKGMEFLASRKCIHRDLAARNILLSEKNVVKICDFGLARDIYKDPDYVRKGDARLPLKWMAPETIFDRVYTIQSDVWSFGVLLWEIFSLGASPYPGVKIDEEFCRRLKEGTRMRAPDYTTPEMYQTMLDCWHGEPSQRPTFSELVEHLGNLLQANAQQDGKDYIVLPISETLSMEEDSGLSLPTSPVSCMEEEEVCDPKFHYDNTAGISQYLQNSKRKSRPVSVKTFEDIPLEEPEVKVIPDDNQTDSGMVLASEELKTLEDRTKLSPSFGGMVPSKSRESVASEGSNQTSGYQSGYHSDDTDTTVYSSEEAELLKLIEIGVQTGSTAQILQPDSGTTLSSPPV

[10] = target: RAC-alpha serine/threonine-protein kinase (Homo sapiens) (UniProt P31749); test: Inhibition of AKT phosphorylation at Ser 473 site in serum deprived/insulin stimulated human OVCAR-3 cells harboring PTEN and wild type PI3K at 0.001 to 10 uM preincubated for 2 hrs followed by insulin stimulation and measured immediately by Western blot analysis; type: cell-based; conditions: dose 0.001-10 µM
Chain of RAC-alpha serine/threonine-protein kinase (Homo sapiens) (P31749 whole entry): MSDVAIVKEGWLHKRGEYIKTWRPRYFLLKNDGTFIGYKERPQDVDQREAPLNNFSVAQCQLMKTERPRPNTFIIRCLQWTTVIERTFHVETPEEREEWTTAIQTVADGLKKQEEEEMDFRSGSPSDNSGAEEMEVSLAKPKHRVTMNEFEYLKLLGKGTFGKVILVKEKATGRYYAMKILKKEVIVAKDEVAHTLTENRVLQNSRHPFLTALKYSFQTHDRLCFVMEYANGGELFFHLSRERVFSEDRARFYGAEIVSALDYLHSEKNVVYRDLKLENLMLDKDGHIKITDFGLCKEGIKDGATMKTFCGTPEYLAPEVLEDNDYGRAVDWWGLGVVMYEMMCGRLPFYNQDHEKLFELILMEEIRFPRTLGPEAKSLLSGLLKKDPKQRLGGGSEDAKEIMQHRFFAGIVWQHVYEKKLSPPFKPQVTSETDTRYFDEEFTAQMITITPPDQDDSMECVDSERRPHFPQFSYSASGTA

[11] = target: Proline-rich AKT1 substrate 1 (Homo sapiens) (UniProt Q96B36); test: Inhibition of PRAS40 phosphorylation at Ser 246 residue in serum deprived/insulin stimulated human OVCAR-3 cells harboring PTEN and wild type PI3K at 0.001 to 10 uM preincubated for 2 hrs followed by insulin stimulation and measured immediately by Western blot analysis; type: cell-based; conditions: dose 0.001-10 µM
[12] = target: Eukaryotic translation initiation factor 4E-binding protein 1 (Homo sapiens) (UniProt Q13541); test: Inhibition of 4E-BP1 phosphorylation at Ser 37/46 residues in serum deprived/insulin stimulated human OVCAR-3 cells harboring PTEN and wild type PI3K at 0.001 to 10 uM preincubated for 2 hrs followed by insulin stimulation and measured immediately by Western blot analysis; type: cell-based; conditions: dose 0.001-10 µM
Chain of Eukaryotic translation initiation factor 4E-binding protein 1 (Homo sapiens) (Q13541 whole entry): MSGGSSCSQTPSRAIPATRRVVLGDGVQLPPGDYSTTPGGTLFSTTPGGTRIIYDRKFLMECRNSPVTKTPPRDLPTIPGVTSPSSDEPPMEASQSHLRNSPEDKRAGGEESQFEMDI

OVCAR-3 [13] = test: (§5) Inhibition of S6K phosphorylation at 235/236 residues in serum deprived/insulin stimulated human OVCAR-3 cells harboring PTEN and wild type PI3K at 0.001 to 10 uM preincubated for 2 hrs followed by insulin stimulation and measured immediately by Western blot analysis; type: cell-based; conditions: dose 0.001-10 µM
OVCAR-3 [14] = test: as §5, with “S6K” for “S6K phosphorylation”, “PI3K assessed as inhibition of s6 substrate phosphorylation at […] residue” for “PI3K”; type: cell-based; conditions: dose 0.001-10 µM
Mus musculus [15] = test: In vivo inhibition of S6 phosphorylation at 235/236 residues in nu/nu CD-1 mouse xenografted with human GEO cells at 20 mg/kg administered for 12 days and measured 2 to 24 hrs post last dose by Western blot analysis; type: functional, organism-based; conditions: time 290-312 hrs
Method in brief: (§6)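 GEO s.c. xenografts in nu/nu CD-1 mice; 20 mg/kg for 12 days; tumors snap-frozen at 2, 8, 24 h, lysed in Triton X-100/HEPES pH 7.4 buffer with phosphatase inhibitors; phospho and total 4E-BP1 (37/46) or S6 (235/236) by Western blot; n=2.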

Mus musculus [16] = test: In vivo inhibition of 4E-BP1 phosphorylation at Ser37/46 residues in nu/nu CD-1 mouse xenografted with human GEO cells at 20 mg/kg administered for 12 days and measured 2 to 24 hrs post last dose by Western blot analysis; type: functional, organism-based; conditions: time 290-312 hrs; method in brief: as §6
Mus musculus [17] = test: In vivo inhibition of AKT phosphorylation in RIP-Tag2 mouse with pancreatic islet cell carcinoma 20 mg/kg, ip qd measured after 7 days by immunohistochemistry; type: functional, organism-based; conditions: time 7.0 day
Method in brief: (§7)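 RIP-Tag2 mice, 9–10 weeks old, given 20 mg/kg QD ip for 7 days; perfusion-fixed, 60–80 µm tumor sections immunostained for phospho-4E-BP1, phospho-Akt or phospho-S6K together with CD31; fluorescence/confocal imaging; 3–8 mice per group.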

Mus musculus [18] = test: In vivo inhibition of 4E-BP1 phosphorylation in RIP-Tag2 mouse with pancreatic islet cell carcinoma 20 mg/kg, ip qd measured after 7 days by immunohistochemistry; type: functional, organism-based; conditions: time 7.0 day; method in brief: as §7
Mus musculus [19] = test: In vivo inhibition of S6K phosphorylation in RIP-Tag2 mouse with pancreatic islet cell carcinoma 20 mg/kg, ip qd measured after 7 days by immunohistochemistry analysis; type: functional, organism-based; conditions: time 7.0 day; method in brief: as §7
[20] = tested on: Pancreatic islet cell carcinoma; test: Antitumor activity against pancreatic islet cell carcinoma in RIP-Tag2 mouse assessed as reduction in VEGF production by measuring reduction in fluorescence in entire tumor at 20 mg/kg, ip qd measured after 7 days by immunohistochemical staining based confocal microscopic analysis relative to control; type: functional; design: scale not given: the % may be the effect or the level left; conditions: time 7 day
Method in brief: (§8)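 Treatment began in RIP-Tag2 mice at 9–10 weeks: 75 mg/kg gavage BID for 1, 4 or 7 days, or 20 mg/kg ip QD for 7 days; vehicle Labrifil or water. Tissue fixed by vascular perfusion and 60–80 µm sections stained for VEGF with CD31. VEGF fluorescence intensity measured over whole tumor, tumor cells, or tumor vessels. 3–8 mice/group; ANOVA, Fisher PLSD.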

[21] = tested on: Pancreatic islet cell carcinoma; test: (§9) Antitumor activity against pancreatic islet cell carcinoma in RIP-Tag2 mouse assessed as reduction in VEGF production by measuring reduction in tumor cell associated fluorescence intensity at 20 mg/kg, ip qd measured after 7 days by immunohistochemical staining based confocal microscopic analysis relative to control; type: functional; design: scale not given: the % may be the effect or the level left; conditions: time 7 day; method in brief: as §8
[22] = tested on: Pancreatic islet cell carcinoma; test: as §9, with “tumor vessels” for “tumor cell”; type: functional; design: scale not given: the % may be the effect or the level left; conditions: time 7 day; method in brief: as §8
[23] = tested on: Pancreatic islet cell carcinoma; test: Antitumor activity against pancreatic islet cell carcinoma in RIP-Tag2 mouse assessed as reduction in VEGF-A expression at 20 mg/kg, ip qd measured after 7 days by immunoprecipitation based densitometric analysis; type: functional, organism-based; conditions: time 7.0 day
Method in brief: (§10)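 VEGF in tumor lysates from treated RIP-Tag2 mice (9–10 weeks old at start; 75 mg/kg gavage BID or 20 mg/kg ip QD) measured with mouse angiogenesis antibody arrays, read as pixel density. 3–8 mice/group, SEM; ANOVA with Fisher PLSD.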

[24] = tested on: Pancreatic islet cell carcinoma; test: Antitumor activity against pancreatic islet cell carcinoma in RIP-Tag2 mouse assessed as reduction in VEGF-B expression at 20 mg/kg, ip qd measured after 7 days by immunoprecipitation based densitometric analysis; type: functional, organism-based; conditions: time 7.0 day; method in brief: as §10
[25] = tested on: Pancreatic islet cell carcinoma; test: Antivascular activity against pancreatic islet cell carcinoma in RIP-Tag2 mouse assessed as reduction in CD31-positive tumor blood vessels at 20 mg/kg, ip qd measured after 7 days by immunohistochemical staining based fluorescence microscopic analysis; type: functional, organism-based; conditions: time 7.0 day; method in brief: as §1
[26] = tested on: Pancreatic islet cell carcinoma; test: Antivascular activity against pancreatic islet cell carcinoma in RIP-Tag2 mouse assessed as appearance of empty basement membrane sleeves at 20 mg/kg, ip qd measured after 7 days by immunohistochemical staining based confocal microscopic analysis; type: functional, organism-based; conditions: time 7.0 day; method in brief: as §1
[27] = tested on: Pancreatic islet cell carcinoma; test: Antivascular activity against pancreatic islet cell carcinoma in RIP-Tag2 mouse assessed as reduction in vascular sprouts at 20 mg/kg, ip qd measured after 7 days by immunohistochemical staining based fluorescence microscopic analysis relative to control; type: functional; design: scale not given: the % may be the effect or the level left; conditions: time 7 day; method in brief: as §1
[28] = tested on: Pancreatic islet cell carcinoma; test: Antivascular activity in pancreatic islet cell carcinoma in RIP-Tag2 mouse assessed as suppression of tumor regrowth by measuring reduction in vessel density at 20 mg/kg, ip qd pretreated with OSI-930 for 7 days at 200 mg/kg, po followed by compound administration and measured after 4 days (reference value: 18%); type: functional; design: scale not given: the % may be the effect or the level left; conditions: time 4 day; method in brief: as §3
[29] = tested on: Pancreatic islet cell carcinoma; test: Antivascular activity in pancreatic islet cell carcinoma in RIP-Tag2 mouse assessed as reduction in intratumoral hemorrhage by measuring reduction in TER-119 immunoreactivity at 20 mg/kg, ip qd pretreated with OSI-930 for 7 days at 200 mg/kg, po followed by compound administration and measured after 4 days by confocal microscopic analysis relative to control; type: functional; design: scale not given: the % may be the effect or the level left; conditions: time 4 day; method in brief: as §3
[30] = tested on: Pancreatic islet cell carcinoma; test: Antitumor activity in pancreatic islet cell carcinoma in RIP-Tag2 mouse assessed as induction of apoptosis by measuring increase in activated caspase-3 level at 20 mg/kg, ip qd […] for 4 days in presence of OSI-930 by immunohistochemistry analysis; type: functional, organism-based; conditions: time 4.0 day; method in brief: as §4

- IC50 [9]: 9 nM
SMILES: O=C(Nc1ccc(OC(F)(F)F)cc1)c1sccc1NCc1ccnc2ccccc12 [OSI-930]
- Activity [1]: 61%
- Activity [2]: Active
- Activity [3]: 61%
- Activity [4]: 72%
- Activity [5]: 28%
- Activity [6]: Active
- Activity [7]: 700%
- Activity [8]: inactive

- inhibition [10]: inactive
- inhibition [11]: inactive
- inhibition [12]: inactive
SMILES: CO[C@H]1C[C@@H]2CC[C@@H](C)[C@@](O)(O2)C(=O)C(=O)N2CCCC[C@H]2C(=O)O[C@H]([C@H](C)C[C@@H]2CC[C@@H](O)[C@H](OC)C2)CC(=O)[C@H](C)/C=C(\C)[C@@H](O)[C@@H](OC)C(=O)[C@H](C)C[C@H](C)/C=C/C=C/C=C/1C [SIROLIMUS]
- inhibition (OVCAR-3 [13]): Active
- inhibition (OVCAR-3 [14]): Active
- inhibition (Mus musculus [15]): Active
- inhibition (Mus musculus [16]): Active
- inhibition (Mus musculus [17]): inactive
- inhibition (Mus musculus [18]): inactive
- inhibition (Mus musculus [19]): Active
- Activity [20]: 21%
- Activity [21]: 34%
- Activity [22]: 20%
- Activity [23]: inactive
- Activity [24]: inactive
- Activity [25]: inactive
- Activity [26]: inactive
- Activity [27]: 21%
- Activity [28]: 15%
- Activity [29]: 48%
- Activity [30]: inactive
